Source: ChEMBL document CHEMBL1125100, “New quinolone antibacterial agents. Synthesis and biological activity of 7-(3,3- or 3,4-disubstituted-1-pyrrolidinyl)quinoline-3-carboxylic acids” (1990)
In brackets after ≈: the same amount, converted by molar mass.

Assays:
Format in all cases: functional
Staphylococcus aureus [1] = assay: Antibacterial activity was determined against Gram-positive Staphylococcus aureus UC-76 bacteria; conditions: in the assay text read “Gram-positive” for “Gram-negative”
Procedure, shortened: (§1)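 MICs, in micrograms per milliliter, were determined by standard microtitration (microdilution) techniques against each listed Gram-negative and Gram-positive strain.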

Escherichia coli [2] = assay: Gyrase-drug induced cleavage against Escherichia coli
Procedure, shortened: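 Compounds were tested for induction of DNA gyrase-mediated cleavage. The value is the minimum drug concentration giving linear DNA at an intensity matching that produced by oxolinic acid at 10 μg/mL.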

Enterobacter cloacae = assay: Antibacterial activity was determined against Gram-negative Enterobacter cloacae HA2646 bacteria; procedure, shortened: as §1
Streptococcus pneumoniae [3] = assay: Antibacterial activity was determined against Gram-positive Streptococcus pneumoniae SV-1 bacteria; procedure, shortened: as §1
Klebsiella pneumoniae = assay: Antibacterial activity was determined against Gram-negative Klebsiella pneumoniae MGH-2 bacteria; procedure, shortened: as §1
Enterococcus faecalis = assay: Antibacterial activity was determined against Gram-positive Streptococcus faecalis MGH-2 bacteria; procedure, shortened: as §1
Staphylococcus aureus [4] = assay: Antibacterial activity was determined against Gram-positive Staphylococcus aureus H228 bacteria; conditions: in the assay text read “Gram-positive” for “Gram-negative”; procedure, shortened: as §1
Escherichia coli [5] = assay: Protective dose against Escherichia coli H560 bacteria; conditions: read-out: PD50
Procedure, shortened: (§2)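 Acute lethal systemic infection model in female Charles River CD-1 mice. The value is the median protective dose (PD50, mg/kg), defined as the dose needed to protect 50% of mice from the lethal infection.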

Providencia rettgeri = assay: Antibacterial activity was determined against Gram-negative Providencia rettgeri H1771 bacteria; procedure, shortened: as §1
Escherichia coli [6] = assay: Antibacterial activity was determined against Gram-negative Escherichia coli H560 bacteria; procedure, shortened: as §1
Escherichia coli [7] = assay: Antibacterial activity was determined against Gram-negative Escherichia coli Vogel bacteria; procedure, shortened: as §1
Pseudomonas aeruginosa = assay: Antibacterial activity was determined against Gram-negative Pseudomonas aeruginosa UI-18 bacteria; procedure, shortened: as §1
Streptococcus pneumoniae [8] = assay: Protective dose against Streptococcus pneumoniae bacteria; conditions: read-out: PD50; procedure, shortened: as §2
Streptococcus pyogenes [9] = assay: Antibacterial activity was determined against Gram-positive Streptococcus pyogenes C203 bacteria; procedure, shortened: as §1
Streptococcus pyogenes [10] = assay: Protective dose against Streptococcus pyogenes bacteria; conditions: read-out: PD50; procedure, shortened: as §2
Streptococcus pneumoniae [11] = assay: Protective dose against Streptococcus pneumonia bacteria; conditions: read-out: PD50; procedure, shortened: as §2

SMILES	MIC (Staphylococcus aureus [1])	MEC (Escherichia coli [2])	MIC (Enterobacter cloacae)	MIC (Streptococcus pneumoniae [3])	MIC (Klebsiella pneumoniae)	MIC (Enterococcus faecalis)	MIC (Staphylococcus aureus [4])	ED50 (Escherichia coli [5])	MIC (Providencia rettgeri)	MIC (Escherichia coli [6])	MIC (Escherichia coli [7])	MIC (Pseudomonas aeruginosa)	ED50 (Streptococcus pneumoniae [8])	MIC (Streptococcus pyogenes [9])	ED50 (Streptococcus pyogenes [10])	ED50 (Streptococcus pneumoniae [11])
NCC1CN(c2c(F)cc3c(=O)c(C(=O)O)cn(C4CC4)c3c2F)CC1c1ccccc1 (stereo not drawn)	0.006 µg/mL (≈ 0.0137 µM)	2.62 µg/mL	0.2 µg/mL (≈ 0.455 µM)	0.006 µg/mL (≈ 0.0137 µM)	0.1 µg/mL (≈ 0.228 µM)	0.013 µg/mL (≈ 0.0296 µM)	0.013 µg/mL (≈ 0.0296 µM)	27 mg/kg	0.4 µg/mL (≈ 0.91 µM)	0.013 µg/mL (≈ 0.0296 µM)	0.1 µg/mL (≈ 0.228 µM)	1.6 µg/mL (≈ 3.64 µM)	25 mg/kg	0.013 µg/mL (≈ 0.0296 µM)	11 mg/kg	–
NCC1(c2ccccc2)CCN(c2c(F)cc3c(=O)c(C(=O)O)cn(C4CC4)c3c2F)C1 (stereo not drawn)	0.013 µg/mL (≈ 0.0296 µM)	2.62 µg/mL	0.05 µg/mL (≈ 0.114 µM)	0.013 µg/mL (≈ 0.0296 µM)	0.1 µg/mL (≈ 0.228 µM)	0.05 µg/mL (≈ 0.114 µM)	0.025 µg/mL (≈ 0.0569 µM)	14 mg/kg	0.2 µg/mL (≈ 0.455 µM)	0.013 µg/mL (≈ 0.0296 µM)	0.05 µg/mL (≈ 0.114 µM)	0.8 µg/mL (≈ 1.82 µM)	–	0.05 µg/mL (≈ 0.114 µM)	21 mg/kg	–
NCC1CCN(c2c(F)cc3c(=O)c(C(=O)O)cn(C4CC4)c3c2F)C1 (stereo not drawn)	0.003 µg/mL (≈ 0.00826 µM)	0.25 µg/mL	0.05 µg/mL (≈ 0.138 µM)	0.006 µg/mL (≈ 0.0165 µM)	0.05 µg/mL (≈ 0.138 µM)	0.025 µg/mL (≈ 0.0688 µM)	0.025 µg/mL (≈ 0.0688 µM)	6 mg/kg	0.1 µg/mL (≈ 0.275 µM)	0.006 µg/mL (≈ 0.0165 µM)	0.025 µg/mL (≈ 0.0688 µM)	0.2 µg/mL (≈ 0.55 µM)	–	0.013 µg/mL (≈ 0.0358 µM)	4 mg/kg	10 mg/kg
NC1CN(c2c(F)cc3c(=O)c(C(=O)O)cn(C4CC4)c3c2F)CC1c1ccccc1 (stereo not drawn)	0.025 µg/mL (≈ 0.0588 µM)	2.75 µg/mL	0.2 µg/mL (≈ 0.47 µM)	0.1 µg/mL (≈ 0.235 µM)	0.2 µg/mL (≈ 0.47 µM)	0.1 µg/mL (≈ 0.235 µM)	0.05 µg/mL (≈ 0.118 µM)	–	0.4 µg/mL (≈ 0.94 µM)	0.025 µg/mL (≈ 0.0588 µM)	0.1 µg/mL (≈ 0.235 µM)	1.6 µg/mL (≈ 3.76 µM)	–	0.1 µg/mL (≈ 0.235 µM)	–	–
NC1(c2ccccc2)CCN(c2c(F)cc3c(=O)c(C(=O)O)cn(C4CC4)c3c2F)C1 (stereo not drawn)	0.006 µg/mL (≈ 0.0141 µM)	0.55 µg/mL	0.006 µg/mL (≈ 0.0141 µM)	0.013 µg/mL (≈ 0.0306 µM)	0.05 µg/mL (≈ 0.118 µM)	0.05 µg/mL (≈ 0.118 µM)	0.013 µg/mL (≈ 0.0306 µM)	12 mg/kg	0.05 µg/mL (≈ 0.118 µM)	0.013 µg/mL (≈ 0.0306 µM)	0.025 µg/mL (≈ 0.0588 µM)	0.2 µg/mL (≈ 0.47 µM)	–	0.05 µg/mL (≈ 0.118 µM)	12 mg/kg	–
NC1CCN(c2c(F)cc3c(=O)c(C(=O)O)cn(C4CC4)c3c2F)C1 (stereo not drawn)	0.025 µg/mL (≈ 0.0716 µM)	0.1 µg/mL	0.025 µg/mL (≈ 0.0716 µM)	0.05 µg/mL (≈ 0.143 µM)	0.025 µg/mL (≈ 0.0716 µM)	0.05 µg/mL (≈ 0.143 µM)	0.05 µg/mL (≈ 0.143 µM)	1 mg/kg	0.05 µg/mL (≈ 0.143 µM)	0.006 µg/mL (≈ 0.0172 µM)	0.013 µg/mL (≈ 0.0372 µM)	0.1 µg/mL (≈ 0.286 µM)	–	0.05 µg/mL (≈ 0.143 µM)	7.5 mg/kg	15 mg/kg
CN(C)CC1(c2ccccc2)CCN(c2c(F)cc3c(=O)c(C(=O)O)cn(C4CC4)c3c2F)C1 (stereo not drawn)	0.05 µg/mL (≈ 0.107 µM)	2.62 µg/mL	0.05 µg/mL (≈ 0.107 µM)	0.006 µg/mL (≈ 0.0128 µM)	0.1 µg/mL (≈ 0.214 µM)	0.05 µg/mL (≈ 0.107 µM)	0.05 µg/mL (≈ 0.107 µM)	50 mg/kg	0.1 µg/mL (≈ 0.214 µM)	0.013 µg/mL (≈ 0.0278 µM)	0.05 µg/mL (≈ 0.107 µM)	0.4 µg/mL (≈ 0.856 µM)	–	0.025 µg/mL (≈ 0.0535 µM)	–	–
CC1(CN)CCN(c2c(F)cc3c(=O)c(C(=O)O)cn(C4CC4)c3c2F)C1 (stereo not drawn)	0.003 µg/mL (≈ 0.00795 µM)	2.62 µg/mL	0.025 µg/mL (≈ 0.0662 µM)	0.006 µg/mL (≈ 0.0159 µM)	0.1 µg/mL (≈ 0.265 µM)	0.013 µg/mL (≈ 0.0344 µM)	0.013 µg/mL (≈ 0.0344 µM)	2.1 mg/kg	0.2 µg/mL (≈ 0.53 µM)	0.013 µg/mL (≈ 0.0344 µM)	0.05 µg/mL (≈ 0.132 µM)	0.4 µg/mL (≈ 1.06 µM)	–	0.025 µg/mL (≈ 0.0662 µM)	9 mg/kg	5 mg/kg
CC1(N)CCN(c2c(F)cc3c(=O)c(C(=O)O)cn(C4CC4)c3c2F)C1 (stereo not drawn)	0.2 µg/mL (≈ 0.55 µM)	0.8 µg/mL	0.2 µg/mL (≈ 0.55 µM)	0.8 µg/mL (≈ 2.2 µM)	0.4 µg/mL (≈ 1.1 µM)	1.6 µg/mL (≈ 4.4 µM)	0.8 µg/mL (≈ 2.2 µM)	–	0.8 µg/mL (≈ 2.2 µM)	0.2 µg/mL (≈ 0.55 µM)	0.2 µg/mL (≈ 0.55 µM)	3.1 µg/mL (≈ 8.53 µM)	–	0.8 µg/mL (≈ 2.2 µM)	–	–
CCNCC1(c2ccccc2)CCN(c2c(F)cc3c(=O)c(C(=O)O)cn(C4CC4)c3c2F)C1 (stereo not drawn)	0.05 µg/mL (≈ 0.107 µM)	2.62 µg/mL	0.8 µg/mL (≈ 1.71 µM)	0.025 µg/mL (≈ 0.0535 µM)	0.8 µg/mL (≈ 1.71 µM)	0.2 µg/mL (≈ 0.428 µM)	0.1 µg/mL (≈ 0.214 µM)	37 mg/kg	1.6 µg/mL (≈ 3.42 µM)	0.1 µg/mL (≈ 0.214 µM)	0.4 µg/mL (≈ 0.856 µM)	3.1 µg/mL (≈ 6.63 µM)	–	0.1 µg/mL (≈ 0.214 µM)	–	–
